The text below walks through data of article PMC9968502 (International Journal of Nanomedicine, 2023).

In general, solubility refers to the concentration that dissolves in the medium under given conditions.

For data set [1] the following is noted: above the CMC, previous studies; ref [16–18]; cited from earlier work.
The nature of data set [2]: Particle size analysis of micelles by dynamic light scattering. Type of data set: physicochemical. As to conditions: in water, DLS. In a few lines: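 Carrier glycoside alone or the solid dispersion powder was dispersed in deionised water and sonicated for 2 min. Volumetric size distribution was measured by dynamic light scattering, and the mean size was taken from 3 replicates.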

Data set [3] is described as follows: Apparent solubility measurement in deionised water. It counts as physicochemical. The following applies: 37 °C, thermodynamic from solid. In a few lines:
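Excess crystalline test compound or its 1:10 solid dispersion was shaken in deionised water at 50 strokes/min and 37 °C for 24 h, then filtered (0.45 µm). Concentration was measured by HPLC: C18 column, 2% glacial acetic acid:methanol (23:77 v/v) at 1 mL/min, detection at 424 nm. Measured in triplicate.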

Data set [4] in a line: Dissolution test in pH 1.2 and pH 6.8 buffers with 0.2% Tween 80. The following applies: 0.2% Tween 80, 37 °C. It counts as physicochemical. In a few lines:
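Crystalline compound or solid dispersion, each equivalent to 2 mg test compound, was stirred at 50 rpm and 37 °C in 100 mL phosphate buffer (pH 1.2 or pH 6.8, each with 0.2% Tween 80). Samples were taken at 5, 10, 20, 30, 60, 120, 180, 240 and 300 min, with medium replaced at 37 °C. Samples were filtered (0.45 µm) and analysed by the 424 nm HPLC method.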

For data set [5] the following is noted: ref [19], cited from earlier work.

In brackets after ≈: the same amount, converted by molar mass.

As for α-Glucosyl Stevia [Stevia-G], in data set [1], the Aggregation number is recorded as 12.

Consider `COc1cc(/C=C/C(=O)CC(=O)/C=C/c2ccc(O)c(OC)c2)ccc1O` [CUR, Curcumin], for which, in data set [2], the “Micelle size (diameter)” value is recorded as ~ 154 nm. Also, the solubility at 24 h in data set [3] stood at 0.25 µg/mL (≈ 0.679 µM). Besides, the CUR released in data set [4] (pH 1.2 buffer, in 300 min) worked out at 22%. The “Dissolution rate (in words)” value in data set [4] (pH 6.8 buffer) is reported as “slow dissolution rate”.

Consider `COc1cc(C2Oc3cc([C@H]4Oc5cc(O)cc(O)c5C(=O)[C@@H]4O)ccc3OC2CO)ccc1O` (stereo partly drawn) [silybin], for which the “Fold increment of silybin water solubility by Mog-V” value in data set [5] is reported as 2000 fold. For the same compound, the “Water solubility of silybin” value in data set [5] (silybin alone) was 1 µg/mL. Further, the “Water solubility of silybin with Mog-V” value in data set [5] (solid dispersion of silybin in Mog-V dissolved in water) is reported as 2000 µg/mL.

With α-Glycosyl Rutin [Rutin-G], the Aggregation number in data set [1] was 4.
